According to ChEMBL document CHEMBL1157638, “Fluorescent epigenetic small molecule induces expression of the tumor suppressor ras-association domain family 1A and inhibits human prostate xenograft” (J Med Chem, 2010):

Experiments:
[1] = Growth inhibition of human […] cells assessed as cell growth at 1 uM relative to untreated control; assay type: functional; conditions: read-out: Activity
UACC-257 [2] = test: Growth inhibition of human UACC257 cells assessed as cell growth at 1 uM relative to untreated control; assay type: functional; conditions: read-out: Activity
OVCAR-4 = test: Growth inhibition of human OVCAR4 cells assessed as cell growth at 10 uM relative to untreated control; assay type: functional; conditions: read-out: Activity
MOLT-4 [3] = test: Growth inhibition of human MOLT4 cells assessed as cell growth at 1 nM relative to untreated control; assay type: functional; conditions: read-out: Activity
SK-OV-3 = test: Growth inhibition of human SKOV3 cells assessed as cell growth at 10 nM relative to untreated control; assay type: functional; conditions: read-out: Activity
SR [4] = test: Growth inhibition of human SR cells assessed as cell growth at 1 nM relative to untreated control; assay type: functional; conditions: read-out: Activity
HT-29 [5] = test: Growth inhibition of human HT-29 cells assessed as cell growth at 100 nM relative to untreated control; assay type: functional; conditions: read-out: Activity
OVCAR-3 = test: Growth inhibition of human OVCAR-3 cells assessed as cell growth at 10 nM relative to untreated control; assay type: functional; conditions: read-out: Activity
KM12 = test: Growth inhibition of human KM12 cells assessed as cell growth at 1 uM relative to untreated control; assay type: functional; conditions: read-out: Activity
MCF7 = test: Growth inhibition of human MCF7 cells assessed as cell growth at 1 nM relative to untreated control; assay type: functional; conditions: read-out: Activity
UACC-257 [6] = test: Growth inhibition of human UACC257 cells assessed as cell growth at 100 nM relative to untreated control; assay type: functional; conditions: read-out: Activity
OVCAR-5 [7] = test: Growth inhibition of human OVCAR5 cells assessed as cell growth at 1 nM relative to untreated control; assay type: functional; conditions: read-out: Activity
RXF 393 = test: Growth inhibition of human RXF393 cells assessed as cell growth at 1 nM relative to untreated control; assay type: functional; conditions: read-out: Activity
MDA-MB-231 [8] = test: Growth inhibition of human MDA-MB-231 cells assessed as cell growth at 10 nM relative to untreated control; assay type: functional; conditions: read-out: Activity
NCI-H522 = test: Growth inhibition of human NCI-H522 cells assessed as cell growth at 100 nM relative to untreated control; assay type: functional; conditions: read-out: Activity
SW-620 = test: Growth inhibition of human SW620 cells assessed as cell growth at 10 nM relative to untreated control; assay type: functional; conditions: read-out: Activity
MOLT-4 [9] = test: Growth inhibition of human MOLT4 cells assessed as cell growth at 1 uM relative to untreated control; assay type: functional; conditions: read-out: Activity
Malme-3M = test: Growth inhibition of human MALME-3M cells assessed as cell growth at 1 nM relative to untreated control; assay type: functional; conditions: read-out: Activity
UACC-62 [10] = test: Growth inhibition of human UACC62 cells assessed as cell growth at 10 nM relative to untreated control; assay type: functional; conditions: read-out: Activity
HCT-15 = test: Growth inhibition of human HCT15 cells assessed as cell growth at 10 uM relative to untreated control; assay type: functional; conditions: read-out: Activity
Outline: (§1)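 Run externally at the National Cancer Institute as a 59-cell-line panel screen, with concentrations up to 100 μM. Growth was scored relative to control, where negative growth or total cell kill was possible. Data are in the Supporting Information.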

HL-60(TB) [11] = test: Growth inhibition of human HL-60(TB) cells assessed as cell growth at 1 nM relative to untreated control; assay type: functional; conditions: read-out: Activity
HT-29 [12] = test: Growth inhibition of human HT-29 cells assessed as cell growth at 1 uM relative to untreated control; assay type: functional; conditions: read-out: Activity
A498 [13] = test: Growth inhibition of human A498 cells assessed as cell growth at 1 uM relative to untreated control; assay type: functional; conditions: read-out: Activity
SK-MEL-28 = test: Growth inhibition of human SK-MEL-28 cells assessed as cell growth at 1 uM relative to untreated control; assay type: functional; conditions: read-out: Activity
IGROV-1 = test: Growth inhibition of human IGROV1 cells assessed as cell growth at 10 nM relative to untreated control; assay type: functional; conditions: read-out: Activity
CAKI-1 = test: Growth inhibition of human Caki1 cells assessed as cell growth at 1 nM relative to untreated control; assay type: functional; conditions: read-out: Activity; outline: as §1
SK-MEL-5 = test: Growth inhibition of human SK-MEL-5 cells; assay type: functional
SNB-75 = test: Growth inhibition of human SNB75 cells assessed as cell growth at 1 nM relative to untreated control; assay type: functional; conditions: read-out: Activity
OVCAR-8 = test: Growth inhibition of human OVCAR8 cells assessed as cell growth at 100 nM relative to untreated control; assay type: functional; conditions: read-out: Activity
HL-60(TB) [14] = test: Growth inhibition of human HL-60(TB) cells assessed as cell growth at 10 nM relative to untreated control; assay type: functional; conditions: read-out: Activity
NCI-H460 [15] = test: Growth inhibition of human NCI-H460 cells assessed as cell growth at 1 uM relative to untreated control; assay type: functional; conditions: read-out: Activity
A498 [16] = test: Growth inhibition of human A498 cells assessed as cell growth at 1 nM relative to untreated control; assay type: functional; conditions: read-out: Activity
TK-10 = test: Growth inhibition of human TK10 cells assessed as cell growth at 10 nM relative to untreated control; assay type: functional; conditions: read-out: Activity
SR [17] = test: Growth inhibition of human SR cells; assay type: functional
NCI-H460 [18] = test: Growth inhibition of human NCI-H460 cells assessed as cell growth at 10 uM relative to untreated control; assay type: functional; conditions: read-out: Activity
MOLT-4 [19] = test: Growth inhibition of human MOLT4 cells assessed as cell growth at 100 nM relative to untreated control; assay type: functional; conditions: read-out: Activity
BT-549 = test: Growth inhibition of human BT549 cells assessed as cell growth at 1 uM relative to untreated control; assay type: functional; conditions: read-out: Activity
OVCAR-5 [20] = test: Growth inhibition of human OVCAR5 cells assessed as cell growth at 100 nM relative to untreated control; assay type: functional; conditions: read-out: Activity
HL-60(TB) [21] = test: Growth inhibition of human HL-60(TB) cells assessed as cell growth at 100 nM relative to untreated control; assay type: functional; conditions: read-out: Activity
UACC-62 [22] = test: Growth inhibition of human UACC62 cells assessed as cell growth at 1 nM relative to untreated control; assay type: functional; conditions: read-out: Activity
COLO 205 = test: Growth inhibition of human COLO205 cells assessed as cell growth at 10 nM relative to untreated control; assay type: functional; conditions: read-out: Activity
[23] = Growth inhibition of human Hs 578T cells assessed as cell growth at 1 nM relative to untreated control; assay type: functional; conditions: read-out: Activity
NCI-H322M = test: Growth inhibition of human NCI-H322M cells; assay type: functional
MDA-MB-231 [24] = test: Growth inhibition of human MDA-MB-231 cells assessed as cell growth at 10 uM relative to untreated control; assay type: functional; conditions: read-out: Activity
[25] = Therapeutic index, ratio of toxic dose in BALB/c mouse to antitumor dose in human PC3 cells xenografted BALB/c mouse; assay type: cell-based, PC-3; conditions: in vivo, read-out: TI
DU-145 = test: Growth inhibition of human DU145 cells assessed as cell growth at 1 nM relative to untreated control; assay type: functional; conditions: read-out: Activity; outline: as §1
K562 = test: Growth inhibition of human K562 cells assessed as cell growth at 10 uM relative to untreated control; assay type: functional; conditions: read-out: Activity
NCI-H23 = test: Growth inhibition of human NCI-H23 cells assessed as cell growth at 1 nM relative to untreated control; assay type: functional; conditions: read-out: Activity
[26] = read-out: LC50 (the source's name)

`COc1ccc2c(c1)[nH]c1c(C)c(OS(=O)(=O)c3cccc4c(N(C)C)cccc34)ccc12` gave a growth at 1 µM [1] of 1%, a growth at 1 µM (UACC-257 [2]) of 51% and a growth at 10 µM (OVCAR-4) of 30%. It also gave a growth at 0.001 µM (MOLT-4 [3]) of 103%, a growth at 0.01 µM (SK-OV-3) of 95% and a growth at 0.001 µM (SR [4]) of 102%. For the same molecule, the growth at 0.1 µM (HT-29 [5]) was 96%, the growth at 0.01 µM (OVCAR-3) was 100% and the growth at 1 µM (KM12) was 21%. For the same molecule, the growth at 0.001 µM (MCF7) was 95%, the growth at 0.1 µM (UACC-257 [6]) was 97% and the growth at 0.001 µM (OVCAR-5 [7]) was 107%. It also gave a growth at 0.001 µM (RXF 393) of 103%, a growth at 0.01 µM (MDA-MB-231 [8]) of 86% and a growth at 0.1 µM (NCI-H522) of 100%. For the same molecule, the growth at 0.01 µM (SW-620) was 104%, the growth at 1 µM (MOLT-4 [9]) was 20% and the growth at 0.001 µM (Malme-3M) was 93%. For the same molecule, the growth at 0.01 µM (UACC-62 [10]) was 83%, the growth at 10 µM (HCT-15) was 19% and the growth at 0.001 µM (HL-60(TB) [11]) was 88%. For the same molecule, the growth at 1 µM (HT-29 [12]) was 13%, the growth at 1 µM (A498 [13]) was 15% and the growth at 1 µM (SK-MEL-28) was 39%. The growth at 0.01 µM (IGROV-1) was 110%, the growth at 0.001 µM (CAKI-1) was 98% and the GI50 (SK-MEL-5) was 2730 nM. The TGI (SK-MEL-5) was 9.34 µM, the CC50 (SK-MEL-5; [26]) was over 100 µM and the growth at 0.001 µM (SNB-75) was 107%. For the same molecule, the growth at 0.1 µM (OVCAR-8) was 101%, the growth at 0.01 µM (HL-60(TB) [14]) was 83% and the growth at 1 µM (NCI-H460 [15]) was 9%. The growth at 0.001 µM (A498 [16]) was 93%, the growth at 0.01 µM (TK-10) was 94% and the GI50 (SR [17]) was 3.51 µM. For the same molecule, the TGI (SR [17]) was over 100 µM, the CC50 (SR [17]; [26]) was over 100 µM and the growth at 10 µM (NCI-H460 [18]) was -3%. It also gave a growth at 0.1 µM (MOLT-4 [19]) of 99%, a growth at 1 µM (BT-549) of 37% and a growth at 0.1 µM (OVCAR-5 [20]) of 103%. The growth at 0.1 µM (HL-60(TB) [21]) was 69%, the growth at 0.001 µM (UACC-62 [22]) was 89% and the growth at 0.01 µM (COLO 205) was 94%. For the same molecule, the growth at 0.001 µM [23] was 105%, the GI50 (NCI-H322M) was 12.8 µM and the TGI (NCI-H322M) was over 100 µM. It also gave a CC50 (NCI-H322M; [26]) of over 100 µM, a growth at 10 µM (MDA-MB-231 [24]) of 40% and a selectivity ratio [25] of over 55. It also gave a growth at 0.001 µM (DU-145) of 113%, a growth at 10 µM (K562) of 5% and a growth at 0.001 µM (NCI-H23) of 89%.
